# This is a sample that favours compounds with a hit; in the whole collection about 3% have one here.
# SENP8 block-1 – SENP8 protease inhibitors, primary screen, biochemical, luminescence. purified SENP8, Z-RLRGG-aminoluciferin cleavage. inhibition, % at 10 µM. actives 1.2% (n = 330,000). AID 2540, 2010; in the data active means inhibition above about 50%
# Target sequence (Q96LD8 whole entry, looked up): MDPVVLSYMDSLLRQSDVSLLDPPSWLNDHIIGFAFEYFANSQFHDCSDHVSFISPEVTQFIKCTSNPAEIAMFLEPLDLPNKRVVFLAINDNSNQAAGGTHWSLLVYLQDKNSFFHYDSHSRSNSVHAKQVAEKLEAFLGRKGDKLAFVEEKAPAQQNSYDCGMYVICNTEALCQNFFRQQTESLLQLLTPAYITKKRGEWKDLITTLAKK
# SENP6 block – SENP6 protease inhibitors, primary screen, biochemical, luminescence, uHTS. Sentrin-specific protease 6 (Homo sapiens), Q9GZR1. Recombinant SENP6 catalytic domain, aminoluciferin luminescence. inhibition, % at 10 µM. actives 1.8% (n = 330,000);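 active means inhibition above about 50% at the single tested dose, limit read from the data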;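 further: plate controls were DMSO wells with enzyme for no effect and DMSO wells lacking enzyme for full effect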
# Target sequence (Q9GZR1 628-1112 limits assumed): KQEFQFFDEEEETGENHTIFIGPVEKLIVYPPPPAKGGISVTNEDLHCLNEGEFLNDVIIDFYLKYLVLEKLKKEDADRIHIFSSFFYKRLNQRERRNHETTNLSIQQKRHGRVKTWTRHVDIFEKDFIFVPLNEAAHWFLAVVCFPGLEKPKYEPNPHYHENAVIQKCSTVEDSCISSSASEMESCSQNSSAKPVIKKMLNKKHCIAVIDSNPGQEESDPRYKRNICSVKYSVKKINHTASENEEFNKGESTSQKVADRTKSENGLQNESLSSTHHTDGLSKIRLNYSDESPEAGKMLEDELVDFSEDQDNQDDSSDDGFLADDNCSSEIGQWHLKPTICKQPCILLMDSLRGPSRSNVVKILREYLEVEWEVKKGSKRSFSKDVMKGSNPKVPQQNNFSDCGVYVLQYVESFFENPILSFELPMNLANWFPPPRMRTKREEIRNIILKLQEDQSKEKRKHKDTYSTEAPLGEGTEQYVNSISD
# SENP8 block-2 – human SENP8 protease inhibitors, primary screen, biochemical, fluorescence, Nedd8 protein substrate, uHTS; Sentrin-specific protease 8 (Homo sapiens), Q96LD8; actives 0.64% (n = 360,000); recombinant SENP8; AID 602440, 2012; inhibition, % at 20 µM; in the data active means inhibition mostly above about 40%, no sharp cut-off; inactive means mostly below about 27%
# UBC13 polyUb – UBC13 polyubiquitin chain formation inhibitors, primary screen, biochemical, TR-FRET, uHTS; actives 0.47% (n = 330,000); inhibition, % at 20 µM; Ubiquitin-conjugating enzyme E2 N (Homo sapiens), P61088; AID 485273, 2010; in the data active means inhibition above about 45%, passing the limit was not always enough; inconclusive means no clear call, values can overlap the other calls
# SENP7 inh – SENP7 protease inhibitors, primary screen, biochemical, luminescence, uHTS; Sentrin-specific protease 7 (Homo sapiens), Q9BQF6; recombinant SENP7, Z-RLRGG-aminoluciferin luminescence, 40 min; inhibition, % at 5 µM; actives 1.5% (n = 330,000); AID 434973, 2010;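 active means inhibition above about 50% at the single test dose, limit read from the data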;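 further: plate controls were DMSO with enzyme for no effect and no enzyme buffer wells for full effect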
# Apaf-1 inh – inhibitors of human Apaf-1 apoptosome, primary screen, biochemical, DEVD-Rh110 fluorescence, uHTS; reconstituted apoptosome caspase-3 activity; inhibition, % at 20 µM; actives 0.71% (n = 330,000); active means inhibition of at least 40% at 20 µM;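 further: plate controls were DMSO wells for no effect and DEVD-CHO caspase inhibitor wells for full effect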
#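 Assay system – apoptosome proteins · Medium – Hepes buffer, pH 7.5 · Also added – cytochrome c with DEVD-Rh110 · Timing – 30 min compound preincubation, 50 min activation, room temperature · Detection – Rh110 fluorescence, excitation 480 nm, emission 540 nm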
# SENP8 confirm – SENP8 protease inhibitors, retest, confirmation, biochemical, luminescence, single concentration | shares compounds with SENP7 inh | Recombinant SENP8, Z-RLRGG-aminoluciferin luminescence, 60 min | inhibition, % at 12.5 µM | actives 40% (n = 6,200);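 active means mean inhibition across replicates above about 50%, limit read from the data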
# SENP6 confirm – SENP6 protease inhibitors, confirmation, biochemical, luminescence, single concentration; recombinant SENP6, Z-RLRGG-aminoluciferin luminescence; actives 58% (n = 6,200); shares compounds with SENP7 inh; AID 488915, 2010; inhibition, % at 12.5 µM
# SENP7 confirm – SENP7 protease inhibitors, retest, confirmation, biochemical, luminescence, single concentration | shares compounds with SENP7 inh | inhibition, % at 12.5 µM | recombinant SENP7, Z-RLRGG-aminoluciferin luminescence, 40 min | actives 69% (n = 6,200)
# Casp3 SENP sel – caspase-3 protease inhibitors, confirmation, selectivity assay for SENP inhibitor project, biochemical, single concentration | actives 60% (n = 6,200) | AID 488918, 2010 | purified caspase-3, Z-DEVD-aminoluciferin luminescence, 60 min | shares compounds with SENP7 inh | inhibition, % at 12.5 µM;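 active means mean inhibition above about 50%, limit read from the data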;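 further: plate controls were enzyme with DMSO for no effect and wells without caspase-3 for full effect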
# Luc interf – counter-screen for SENP inhibitors: luminescence interference; shares compounds with SENP7 inh; inhibition, % at 12.5 µM; Pre-incubated SENP8/Z-RLRGG-aminoluciferin, luciferase luminescence interference; actives 39% (n = 6,200);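 active means mean inhibition above about 50% when retested at one dose, limit read from the data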;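 further: plate controls were DMSO wells with completed reaction for no effect and substrate without enzyme for full effect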
# Casp3 UBC13 ctr – CASP3 inhibitor validation, counterassay for project on UBE2N polyubiquitination blockers, biochemical, one dose | shares compounds with UBC13 polyUb | Recombinant caspase-3, Caspase-Glo 3/7 luminescence, 60 min | inhibition, % at 20 µM | actives 4% (n = 1,400);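 active means mean inhibition across replicates above about 26%, limit read from the data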;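 further: plate controls were DMSO with caspase-3 for no effect and DMSO wells lacking enzyme for full effect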
# UBC13 conf – UBC13 polyubiquitination inhibitors, single-point retest, confirmation, biochemical, TR-FRET, single concentration | shares compounds with UBC13 polyUb | inhibition, % at 10 µM | actives 68% (n = 1,400); in the data active means inhibition above about 45%; inconclusive means no clear call, values can overlap the other calls
# Apaf-1 inh conf2 – Apaf-1 inhibitors, single-dose retest, confirmation, biochemical, fluorescence, DEVD-Rh110, 20 µM; shares compounds with Apaf-1 inh; reconstituted apoptosome, caspase-3 DEVD-Rh110 fluorescence; AID 504614, 2011; inhibition, % at 20 µM; actives 25% (n = 1,800);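 active means mean inhibition of at least 40% at 20 µM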;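 further: plate controls were DMSO wells for no effect and DEVD-CHO caspase inhibitor control wells for full effect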
# Rh110 quench – Rh110 fluorescence interference by putative Apaf-1 inhibitors, confirmation, artefact control for Apaf-1 inhibitor project, biochemical, 20 µM | shares compounds with Apaf-1 inh | quenched caspase reaction | activation (fluorescence interference), % at 20 µM | 1,800 tested, under 10 active | AID 504615, 2011;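 active means signal rise of 40% or more at 20 µM, treated as a fluorescence artifact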
# Fluor interf inh – fluorescence interference of Apaf-1 inhibitor hits, dose response, artefact control for Apaf-1 inhibitor project; shares compounds with Apaf-1 inh; AID 588538, 2011; fluorescence interference counterscreen, Apaf-1 assay format; IC50, µM; 460 tested, under 10 active; call rule not given here
# An asterisk follows results filed as active; i = inactive; ? = inconclusive; nt = no result given.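 How the source made its calls, unless noted: active means mean inhibition above about 50% in the one-dose retest (limit read from the data); inactive means the rest.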
SMILES,SENP8 block-1,SENP6 block,SENP8 block-2,UBC13 polyUb,SENP7 inh,Apaf-1 inh,SENP8 confirm,SENP6 confirm,SENP7 confirm,Casp3 SENP sel,Luc interf,Apaf-1 inh conf2,Rh110 quench,others
Cc1cccc(NC(=S)Nc2cccc3ccccc23)c1,89*,91*,-401,-62,46,93*,-6,-3,-8,6,7,21,3,
O=C(OCc1cn([C@H]2C[C@H](c3ccccc3)N(Cc3cccs3)C[C@@H]2O)nn1)c1ccccc1,nt,nt,-18,nt,nt,nt,nt,nt,nt,nt,nt,nt,nt,
O=C(CN1CCOCC1)NN=Cc1ccc([N+](=O)[O-])o1,nt,nt,26,nt,nt,nt,nt,nt,nt,nt,nt,nt,nt,
Nc1c(Cl)ncnc1N/N=C/c1cccc(O)c1,25,56*,-198,62*,34,-14,40,36,70*,68*,25,nt,nt,Casp3 UBC13 ctr=81*;UBC13 conf=-8
COCC(C)N1C(=O)Cc2c1nc(N)c1c(N)nc(N3CCN(c4ccccc4F)CC3)c(C#N)c21 (centres undefined),26,75*,-394,-74,24,97*,-9,-3,-4,-2,-5,25,5,
O=C(Nc1ccc2[nH]ccc2c1)c1ccccc1,-3,8,-10,3,-1,-8,nt,nt,nt,nt,nt,nt,nt,
Cc1ccc(Cl)cc1NC1=C/C(=N\S(=O)(=O)c2cccs2)c2ccccc2C1=O,78*,75*,85*,-134,76*,95*,82*,96*,77*,85*,0,97*,0,Fluor interf inh=>100
CCC1(C)NC(=O)N(CC(=O)N2CCC(Cc3ccccc3)CC2)C1=O (centres undefined),-4,-5,9,64*,0,58*,nt,nt,nt,nt,nt,nt,nt,Casp3 UBC13 ctr=2;UBC13 conf=35
CCOC(=O)C1=CCN(S(=O)(=O)c2ccc(C)cc2)C1c1cccc(F)c1 (centres undefined),nt,nt,9,nt,nt,nt,nt,nt,nt,nt,nt,nt,nt,
COc1cc(C(=O)O/N=C(\N)c2ccncc2)cc(OC)c1OC,7,-33,19,5,8,1,nt,nt,nt,nt,nt,nt,nt,
CCOC(=O)C1CCCN(C(=O)c2sc(-c3ccccc3)nc2C)CC1 (centres undefined),nt,nt,10,nt,nt,nt,nt,nt,nt,nt,nt,nt,nt,
CC(=O)Nc1ccc(C(=O)N2CCCC(c3cc(C(=O)NCc4cccnc4)no3)C2)cc1 (centres undefined),nt,nt,6,nt,nt,nt,nt,nt,nt,nt,nt,nt,nt,
CCOc1c(Br)cc(C(=O)Nc2cccc(S(=O)(=O)N3CCOCC3)c2)cc1OC,nt,nt,12,nt,nt,nt,nt,nt,nt,nt,nt,nt,nt,
O=C1CCC(/C=C/c2ccccc2)=NN1Cc1ccccc1,-3,-10,-20,3,-6,3,nt,nt,nt,nt,nt,nt,nt,
COc1cccc(C(O)c2nc(-c3ccc4ccccc4c3)cs2)c1 (centres undefined),nt,nt,8,nt,nt,nt,nt,nt,nt,nt,nt,nt,nt,
COc1ccccc1N1C(=O)N(C(C)=O)C2C1Nc1ccccc1N2C (centres undefined),46,70*,-23,-38,-5,83*,1,2,1,3,-4,25,11,
O=C1NC(=S)N/C1=C/c1cc2c(cc1[N+](=O)[O-])OCO2,75*,64*,-106,-10,26,88*,13,63*,24,4,0,81*,1,Fluor interf inh=>100
COc1cc(CNc2ccc(O)cc2)cc(Br)c1OCc1ccccc1F,-5,23,19,0,60*,96*,1,4,-3,-2,1,23,14,
Cn1c2ccccc2c(=O)c2ccc(NCCc3cccs3)cc21,66*,68*,i,45*,38,30,81*,88*,97*,79*,26,nt,nt,Casp3 UBC13 ctr=88*;UBC13 conf=?
CNc1cncc(-c2ccc(OC)cc2OC)n1,nt,nt,-498,nt,nt,nt,nt,nt,nt,nt,nt,nt,nt,
CCN(CC(=O)NC1CCS(=O)(=O)C1)Cc1nc2c(Br)cc(Br)cc2c(=O)[nH]1 (centres undefined),-3,-3,0,?,-4,7,nt,nt,nt,nt,nt,nt,nt,
COc1ccc(NC(=O)c2cc(C3CCCCN3C(=O)c3ccccc3)on2)c(C)c1 (centres undefined),nt,nt,23,nt,nt,nt,nt,nt,nt,nt,nt,nt,nt,
O=c1c(Cl)c(NCCCO)cnn1-c1nc2ccccc2[nH]1,50,62*,-358,91*,69*,-20,59*,56*,85*,89*,36,nt,nt,Casp3 UBC13 ctr=93*;UBC13 conf=110*
C(=C\c1ccccc1)/CN1CCN(C(c2cc3ccccc3o2)c2nnnn2-c2ccc3c(c2)OCCO3)CC1 (centres undefined),nt,nt,27,nt,nt,nt,nt,nt,nt,nt,nt,nt,nt,
CCN1CCN(C2=C(NS(=O)(=O)c3ccc(NC(C)=O)cc3)C(=O)c3ccccc3C2=O)CC1,28,52*,63*,-77,26,74*,8,31,10,4,-3,32,2,

# Source: PubChem BioAssay (Sanford-Burnham Center for Chemical Genomics)
